In ChEMBL document CHEMBL4145471, “New 1,5 and 2,5-disubstituted tetrazoles-dependent activity towards surface barrier of Candida albicans” (Eur J Med Chem, 2018):

What was measured:
Candida albicans [1] = experiment: Synergistic antifungal activity against Candida albicans ATCC 90028 at 20 ug/ml after 48 hrs in presence of 20 ug/ml fluconazol by checkerboard assay relative to control; assay type: functional; settings: ATCC 90028, 48 h, read-out: GI
Procedure, shortened: (§1)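 Checkerboard in C. albicans ATCC 90028, inoculum prepared per CLSI M27-A3 in RPMI. Fluconazole serially diluted 80-1.25 µg/mL across the plate against the partner compound at 80-1.25 µg/mL final. Incubated 48 h at 35°C. Metabolic activity read by XTT reduction at 475 nm (660 nm reference), given as % of the untreated growth control.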

Candida albicans [2] = experiment: Antifungal activity against Candida albicans ATCC 90028 assessed as metabolic activity at 40 ug/ml after 48 hrs in presence of 5 ug/ml fluconazol by XTT assay relative to control
Candida albicans [3] = experiment: Synergistic antifungal activity against Candida albicans ATCC 90028 at 80 ug/ml after 48 hrs in presence of 5 ug/ml fluconazol by checkerboard assay relative to control; assay type: functional; procedure, shortened: as §1
Candida albicans [4] = experiment: Antifungal activity against Candida albicans ATCC 90028 assessed as inhibition of metabolic activity at 1.25 ug/ml after 48 hrs in presence of 80 ug/ml fluconazol by XTT assay relative to control; assay type: functional; settings: values are per cent of control
Procedure, shortened: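 Checkerboard against strain ATCC 90028, inoculum per M27-A3: fluconazole 80-1.25 µg/mL on one axis, tetrazole 80-1.25 µg/mL on the other. Plates at 35°C for 48 h, then XTT metabolic reduction read at 475 nm (660 nm reference). Activity is the drop in mean absorbance against untreated growth control. FICs and their summed FIC index are taken at 50% reduction in metabolic activity.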

Candida albicans [5] = experiment: Antifungal activity against Candida albicans ATCC 90028 at 2 ug/ml after 48 hrs relative to control; assay type: functional
Procedure, shortened: (§2)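 Planktonic broth microdilution per M27-A3 in MOPS-buffered RPMI 1640 (pH 7.0), final inoculum 1.8×10^3 cells/mL, compounds 0.0313–16 µg/mL from 1600 µg/mL stocks in ethanol or DMSO. Incubated at 35°C without agitation; OD405 read at 18 and 48 h. % inhibition was derived from test, sterility (no inoculum) and solvent growth-control wells. Amphotericin B at 0.5 µg/mL served as the 100% control.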

Candida albicans [6] = experiment: Synergistic antifungal activity against Candida albicans ATCC 90028 at 40 ug/ml after 48 hrs in presence of 80 ug/ml fluconazol by checkerboard assay relative to control; assay type: functional; procedure, shortened: as §1
Candida albicans [7] = experiment: Antifungal activity against Candida albicans ATCC 90028 assessed as inhibition of metabolic activity at 2.5 ug/ml after 48 hrs in presence of 80 ug/ml fluconazol by XTT assay relative to control; assay type: functional; settings: values are per cent of control
Procedure, shortened: (§3)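 C. albicans ATCC 90028 in checkerboard: fluconazole serial dilutions (80-1.25 µg/mL) crossed with tetrazole (80-1.25 µg/mL final), M27-A3 inoculum in RPMI 1640, 35°C for 48 h. Metabolic activity measured by XTT reduction, read at 475 nm (660 nm reference). Activity expressed relative to untreated growth control absorbance.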

Candida albicans [8] = experiment: Synergistic antifungal activity against Candida albicans ATCC 90028 at 2.5 ug/ml after 48 hrs in presence of 1.25 ug/ml fluconazol by checkerboard assay relative to control; assay type: functional
Procedure, shortened: (§4)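 Checkerboard microdilution (M27-A3) on C. albicans ATCC 90028 in RPMI 1640: fluconazole (80-1.25 µg/mL) crossed with tetrazole (80-1.25 µg/mL final), incubated at 35°C for 48 h. Growth by OD405 at 18 and 48 h, endpoint taken as 100% inhibition. FIC index = sum of the two agents' FICs; <1 synergism, >1 antagonism.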

Candida albicans [9] = experiment: Antifungal activity against Candida albicans ATCC 90028 assessed as metabolic activity at 20 ug/ml after 48 hrs in presence of 2.5 ug/ml fluconazol by XTT assay relative to control
Caco-2 = experiment: Cytotoxicity against human Caco2 cells assessed as reduction in cell viability at 256 ug/ml after 18 hrs by XTT assay ralative to control; assay type: cell-based; settings: caco-2, 18 h
Procedure, shortened: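 Caco-2 cells were exposed to compound at 256, 16 or 0.0313 µg/mL for 18 h, then given XTT reagent for 4–6 h. Absorbance was read at 475 nm with a 660 nm reference, and viability and toxicity were expressed as %. CC50 was taken as the concentration giving 50% viability loss. Means ± SD of three independent experiments, samples in duplicate.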

Candida albicans [10] = experiment: Antifungal activity against Candida albicans ATCC 90028 assessed as inhibition of metabolic activity at 10 ug/ml after 48 hrs in presence of 2.5 ug/ml fluconazol by XTT assay relative to control; assay type: functional; settings: values are per cent of control; procedure, shortened: as §3
Candida albicans [11] = experiment: Synergistic antifungal activity against Candida albicans ATCC 90028 at 2.5 ug/ml after 48 hrs in presence of 5 ug/ml fluconazol by checkerboard assay relative to control; assay type: functional; procedure, shortened: as §4
Candida albicans [12] = experiment: Synergistic antifungal activity against Candida albicans ATCC 90028 at 10 ug/ml after 48 hrs in presence of 2.5 ug/ml fluconazol by checkerboard assay relative to control; assay type: functional; procedure, shortened: as §4
Candida albicans [13] = experiment: Antifungal activity against Candida albicans ATCC 90028 at 1 ug/ml after 18 hrs relative to control; assay type: functional; procedure, shortened: as §2
Candida albicans [14] = experiment: Antifungal activity against Candida albicans ATCC 90028 assessed as metabolic activity at 20 ug/ml after 48 hrs in presence of 20 ug/ml fluconazol by XTT assay relative to control; settings: ATCC 90028, 48 h
Candida albicans [15] = experiment: Antifungal activity against Candida albicans ATCC 90028 assessed as metabolic activity at 80 ug/ml after 48 hrs in presence of 1.25 ug/ml fluconazol by XTT assay relative to control
Candida albicans [16] = experiment: Antifungal activity against Candida albicans ATCC 90028 after 48 hrs by M27-A3 microdilution method; assay type: functional; settings: ATCC 90028, 48 h
Candida albicans [17] = experiment: Antifungal activity against Candida albicans ATCC 90028 at 16 ug/ml after 48 hrs relative to control; assay type: functional; procedure, shortened: as §2
Candida albicans [18] = experiment: Antifungal activity against Candida albicans ATCC 90028 at 16 ug/ml after 18 hrs relative to control; assay type: functional; procedure, shortened: as §2
Candida albicans [19] = experiment: Synergistic antifungal activity against Candida albicans ATCC 90028 at 20 ug/ml after 48 hrs in presence of 80 ug/ml fluconazol by checkerboard assay relative to control; assay type: functional; procedure, shortened: as §1
Candida albicans [20] = experiment: Antifungal activity against Candida albicans ATCC 90028 assessed as metabolic activity at 20 ug/ml after 48 hrs in presence of 80 ug/ml fluconazol by XTT assay relative to control
Candida albicans [21] = experiment: Synergistic antifungal activity against Candida albicans ATCC 90028 at 80 ug/ml after 48 hrs in presence of 1.25 ug/ml fluconazol by checkerboard assay relative to control; assay type: functional; procedure, shortened: as §1

SMILES	inhibition of growth at 20 µg/mL (Candida albicans [1]) [%]	Metabolic activity (Candida albicans [2]) [%]	growth inhibition (GI) (Candida albicans [3]) [%]	residual activity (Candida albicans [4]) [%]	Activity (Candida albicans [5]) [%]	growth inhibition (GI) (Candida albicans [6]) [%]	residual activity (Candida albicans [7]) [%]	growth inhibition (GI) (Candida albicans [8]) [%]	Metabolic activity (Candida albicans [9]) [%]	Activity (Caco-2) [%]	residual activity (Candida albicans [10]) [%]	growth inhibition (GI) (Candida albicans [11]) [%]	growth inhibition (GI) (Candida albicans [12]) [%]	Activity (Candida albicans [13]) [%]	Metabolic activity at 20 µg/mL (Candida albicans [14]) [%]	Metabolic activity (Candida albicans [15]) [%]	MIC (Candida albicans [16]) [µg/mL]	Activity (Candida albicans [17]) [%]	Activity (Candida albicans [18]) [%]	growth inhibition (GI) (Candida albicans [19]) [%]	also measured
Cc1ccc(-c2nnn(CCCN3CCOCC3)n2)cc1	99.1	100	97.8	100	98.3	99.59	84.01	98.95	71.88	13.04	100	98.33	98.46	57.6	61.7	100	> 16	99.44	99.87	99.26	Metabolic activity (Candida albicans [20]): 69.42%; growth inhibition (GI) (Candida albicans [21]): 98.77%
ClCCCn1nnnc1-c1ccccc1Cl	99.7	100	99.27	62.42	99.14	99.54	80.42	100	81.5	63.27	79.69	98.94	99.41	93.49	67.8	2.6	> 16	99.39	99.62	99.33	Metabolic activity (Candida albicans [20]): 81.77%; growth inhibition (GI) (Candida albicans [21]): 100%
CCOC(=O)CCn1nnc(-c2ccccc2)n1	99.5	100	99.18	66.82	99.7	99.58	72.63	99.79	80.61	45.49	71.14	99.08	99.62	85.06	57.3	41.98	> 16	99.65	99.95	99.25	Metabolic activity (Candida albicans [20]): 94.76%; growth inhibition (GI) (Candida albicans [21]): 99.97%
